{"source": "ChEMBL document CHEMBL4477237", "about": "“Structure-Based Design of β5c Selective Inhibitors of Human Constitutive Proteasomes” (J Med Chem, 2016)", "key": {"[1]": {"biological_target": "T1, Proteasome Macropain subunit MB1 (Homo sapiens) (UniProt P28074)", "T1 sequence (whole entry)": "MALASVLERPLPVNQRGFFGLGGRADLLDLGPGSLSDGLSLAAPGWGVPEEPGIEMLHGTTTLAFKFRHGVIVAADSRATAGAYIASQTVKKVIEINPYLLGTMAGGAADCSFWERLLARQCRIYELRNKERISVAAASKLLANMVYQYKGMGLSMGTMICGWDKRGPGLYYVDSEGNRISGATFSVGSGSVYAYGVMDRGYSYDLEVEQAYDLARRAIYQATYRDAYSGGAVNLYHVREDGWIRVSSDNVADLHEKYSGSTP", "assay": "Inhibition of catalytic activity of immunoproteasome 20s subunit beta5/constitutive 20s subunit beta5 in human AMO1 cells assessed as accumulation of ubiquitinated-GFP at 3 uM after 1 hr by FACS analysis", "assay_type": "cell-based", "summary_of_the_method": "(§1)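 AMO-1 myeloma clone stably expressing Ub-G76V-GFP (G418-selected). 5x10⁵ cells pulsed 1 h at 37 °C with inhibitor, washed with PBS, then chased 12 h in inhibitor-free medium (37 °C, 5% CO₂). GFP median fluorescence intensity read by flow cytometry in FITC channel.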"}, "Homo sapiens": {"species_on_record": "Homo sapiens", "assay": "Selectivity ratio of IC50 for immunoproteasome 20s subunit beta5 in human Raji cells to IC50 for constitutive proteasome 20s subunit beta5 in human Raji cells", "assay_type": "cell-based", "summary_of_the_method": "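Initial screen in Raji cell extracts. Inhibitor at 0.01, 0.1, 1.0 and 10.0 µM final for 1 h at 37 °C, then ABP cocktail 1 h. In-gel fluorescence of β5c/β5i bands normalized to mock-treated extract, giving residual activity. Run once. IC50s from this screen feed the β5i/β5c ratio.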"}, "[2]": {"biological_target": "T2, Proteasome Macropain subunit MB1 (Homo sapiens, UniProt P28074)", "T2 sequence (P28074 whole entry)": "T1 sequence (whole entry)", "assay": "(§2) Inhibition of catalytic activity of constitutive proteasome 20s subunit beta5 in human Raji cells incubated for 1 hr by BODIPY(TMR)-NC-005-VS probe based competitive activity based protein profiling assay", "assay_type": "cell-based"}, "[3]": {"biological_target": "T2, Proteasome Macropain subunit MB1", "assay": "(§3) Inhibition of catalytic activity of constitutive proteasome 20s subunit beta5 in human RPMI8226 cells incubated for 1 hr by BODIPY(TMR)-NC-005-VS probe based competitive activity based protein profiling assay", "assay_type": "cell-based", "summary_of_the_method": "(§4)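 Live RPMI-8226 cells ((5-8)x10⁵ cells/mL; RPMI-1640, 10% FCS, GlutaMAX, pen/strep, 5% CO₂) exposed to inhibitor 1 h at 37 °C. Cells washed with PBS and lysed in digitonin/ATP buffer on ice 1 h. Lysates then labelled 1 h with the ABP cocktail and run on SDS-PAGE. In-gel fluorescence bands were normalized to mock and corrected for loading by Coomassie. IC50 from mean of three independent experiments.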"}, "[4]": {"biological_target": "T1, Proteasome Macropain subunit MB1 (Homo sapiens)", "assay": "Inhibition of catalytic activity of immunoproteasome 20s subunit beta5/constitutive 20s subunit beta5 in human AMO1 cells assessed as accumulation of ubiquitinated-GFP at 100 uM after 1 hr by FACS analysis", "assay_type": "cell-based", "summary_of_the_method": "as §1"}, "[5]": {"biological_target": "T1, Proteasome Macropain subunit MB1 (Homo sapiens)", "assay": "as §2", "assay_type": "cell-based"}, "[6]": {"biological_target": "Proteasome Macropain subunit (Homo sapiens) (UniProt P49721)", "assay": "Inhibition of catalytic activity of constitutive proteasome 20s subunit beta2 in human Raji cells incubated for 1 hr by BODIPY(FL)-LU-112 probe based competitive activity based protein profiling assay", "assay_type": "cell-based"}, "[7]": {"biological_target": "T3, Proteasome component C5 (Homo sapiens) (UniProt P20618)", "T3 sequence (whole entry)": "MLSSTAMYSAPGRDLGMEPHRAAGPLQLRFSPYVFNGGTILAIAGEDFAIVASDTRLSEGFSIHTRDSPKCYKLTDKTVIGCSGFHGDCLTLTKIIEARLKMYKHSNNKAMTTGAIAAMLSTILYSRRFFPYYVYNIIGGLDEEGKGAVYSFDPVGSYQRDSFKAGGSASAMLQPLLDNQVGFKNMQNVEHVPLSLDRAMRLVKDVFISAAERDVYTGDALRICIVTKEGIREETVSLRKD", "assay": "Inhibition of catalytic activity of constitutive proteasome 20s subunit beta1 in human Raji cells incubated for 1 hr by Cy5-NC-001 probe based competitive activity based protein profiling assay", "assay_type": "cell-based"}, "[8]": {"biological_target": "Proteasome subunit beta type-9 (β1i, LMP2) (Homo sapiens) (UniProt P28065)", "assay": "Inhibition of catalytic activity of immunoproteasome 20s subunit beta1 in human Raji cells incubated for 1 hr by Cy5-NC-001 probe based competitive activity based protein profiling assay"}, "[9]": {"biological_target": "Proteasome subunit beta type-8 (β5i, LMP7) (Homo sapiens) (UniProt P28062)", "assay": "Inhibition of catalytic activity of immunoproteasome 20s subunit beta5 in human Raji cells incubated for 1 hr by BODIPY(TMR)-NC-005-VS probe based competitive activity based protein profiling assay"}, "[10]": {"biological_target": "T1, Proteasome Macropain subunit MB1 (Homo sapiens)", "assay": "as §3", "assay_type": "cell-based", "summary_of_the_method": "as §4"}, "[11]": {"biological_target": "Proteasome Macropain subunit (Homo sapiens) (UniProt P49721)", "assay": "Inhibition of catalytic activity of constitutive proteasome 20s subunit beta2 in human RPMI8226 cells incubated for 1 hr by BODIPY(FL)-LU-112 probe based competitive activity based protein profiling assay", "assay_type": "cell-based", "summary_of_the_method": "as §4"}, "[12]": {"biological_target": "T3, Proteasome component C5 (Homo sapiens)", "assay": "Inhibition of catalytic activity of constitutive proteasome 20s subunit beta1 in human RPMI8226 cells incubated for 1 hr by Cy5-NC-001 probe based competitive activity based protein profiling assay", "assay_type": "cell-based", "summary_of_the_method": "as §4"}, "[13]": {"biological_target": "Proteasome subunit beta type-9 (β1i, LMP2) (Homo sapiens) (UniProt P28065)", "assay": "Inhibition of catalytic activity of immunoproteasome 20s subunit beta1 in human RPMI8226 cells incubated for 1 hr by Cy5-NC-001 probe based competitive activity based protein profiling assay"}, "[14]": {"biological_target": "Proteasome subunit beta type-8 (β5i, LMP7) (Homo sapiens) (UniProt P28062)", "assay": "Inhibition of catalytic activity of immunoproteasome 20s subunit beta5 in human RPMI8226 cells incubated for 1 hr by BODIPY(TMR)-NC-005-VS probe based competitive activity based protein profiling assay"}}, "note": "Calls of active or inactive are those of the source. The rule behind the calls is not given here.", "data": [{"smiles": "COc1ccc(C[C@H](NC(=O)Cc2ccc3ccccc3c2)C(=O)N[C@@H](Cc2ccccc2)C(=O)N[C@@H](CC(C)C)C(=O)[C@@]2(C)CO2)cc1", "values": [{"measurement": "inhibition", "setting": "[1]", "result": "Active"}]}, {"smiles": "CC(C)C[C@H](NC(=O)CN1CCOCC1)C(=O)N[C@@H](C[C@H]1CC[C@H](C2CCCCC2)CC1)C(=O)N[C@@H](Cc1ccccc1)C(=O)N[C@@H](C)C(=O)[C@@]1(C)CO1", "values": [{"measurement": "Ratio IC50", "setting": "Homo sapiens", "result": 814}, {"measurement": "IC50", "setting": "[2]", "result": 28, "unit": "nM"}, {"measurement": "IC50", "setting": "[3]", "result": 274, "unit": "nM"}, {"measurement": "inhibition", "setting": "[4]", "result": "Active"}]}, {"smiles": "CC(C)C[C@H](NC(=O)[C@H](Cc1ccccc1)NC(=O)[C@H](CC1CCC(C)CC1)NC(=O)[C@H](Cc1ccccc1)N=[N+]=[N-])C(=O)[C@@]1(C)CO1", "note": "(some centres not stated)", "values": [{"measurement": "pIC50(app)", "setting": "[5]", "result": 8.7}, {"measurement": "IC50", "setting": "[2]", "result": 2, "unit": "nM"}, {"measurement": "pIC50(app)", "setting": "[6]", "result": 7.34}, {"measurement": "pIC50(app)", "setting": "[7]", "result": "< 4"}, {"measurement": "pIC50(app)", "setting": "[8]", "result": "< 4"}, {"measurement": "pIC50(app)", "setting": "[9]", "result": 7.96}]}, {"smiles": "C[C@H](NC(=O)[C@H](Cc1ccccc1)NC(=O)[C@H](C[C@H]1CC[C@H](C2CCCCC2)CC1)NC(=O)[C@H](Cc1ccccc1)N=[N+]=[N-])C(=O)[C@@]1(C)CO1", "values": [{"measurement": "IC50", "setting": "[2]", "result": 4.9, "unit": "nM"}, {"measurement": "inhibition", "setting": "[10]", "result": "inactive"}, {"measurement": "inhibition", "setting": "[11]", "result": "inactive"}, {"measurement": "inhibition", "setting": "[12]", "result": "inactive"}, {"measurement": "inhibition", "setting": "[13]", "result": "inactive"}, {"measurement": "inhibition", "setting": "[14]", "result": "inactive"}]}]}
